# Test results taken from ChEMBL document CHEMBL3734658, “Ring-truncated deguelin derivatives as potent Hypoxia Inducible Factor-1α (HIF-1α) inhibitors” (Eur J Med Chem, 2015).
# Active and inactive are the calls of the source. No cut-off for these calls is given here.
# Key:
# [1] = biological target: Hypoxia-inducible factor 1-alpha (Homo sapiens) (UniProt Q16665); test: Inhibition of HIF-1alpha in human H1299 cells at 100 nM after 72 hrs subsequently incubated for 12 hrs under hypoxic conditions by Western blot assay relative to control; assay type: cell-based; settings: values are per cent of control
# Sequence of Hypoxia-inducible factor 1-alpha (Homo sapiens) (Q16665 whole entry, looked up): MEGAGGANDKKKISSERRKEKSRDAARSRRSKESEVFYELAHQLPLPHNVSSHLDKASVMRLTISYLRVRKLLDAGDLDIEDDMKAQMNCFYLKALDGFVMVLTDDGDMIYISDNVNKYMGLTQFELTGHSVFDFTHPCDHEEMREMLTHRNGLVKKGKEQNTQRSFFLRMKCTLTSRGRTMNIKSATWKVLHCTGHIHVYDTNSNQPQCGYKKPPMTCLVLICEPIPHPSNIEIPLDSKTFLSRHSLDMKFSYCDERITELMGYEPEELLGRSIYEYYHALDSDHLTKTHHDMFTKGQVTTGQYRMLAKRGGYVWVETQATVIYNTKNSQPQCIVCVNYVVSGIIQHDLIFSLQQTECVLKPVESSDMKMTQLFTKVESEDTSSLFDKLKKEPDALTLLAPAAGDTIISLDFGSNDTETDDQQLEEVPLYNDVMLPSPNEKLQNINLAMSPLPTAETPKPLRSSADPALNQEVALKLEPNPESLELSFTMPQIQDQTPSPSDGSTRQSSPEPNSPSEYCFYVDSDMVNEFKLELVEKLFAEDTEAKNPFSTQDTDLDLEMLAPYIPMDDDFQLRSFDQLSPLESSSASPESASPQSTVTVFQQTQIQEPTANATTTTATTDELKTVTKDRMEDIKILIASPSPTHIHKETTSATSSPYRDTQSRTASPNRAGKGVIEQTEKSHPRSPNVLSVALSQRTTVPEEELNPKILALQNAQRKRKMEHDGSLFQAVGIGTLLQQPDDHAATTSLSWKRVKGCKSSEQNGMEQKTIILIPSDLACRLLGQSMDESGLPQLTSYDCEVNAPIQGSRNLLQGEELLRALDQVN
# Summary of the method: (§1)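 H1299 non-small-cell lung carcinoma cells were left untreated or exposed to compound at 100 nM (or 10 nM for a follow-up subset) for 72 h. They were then held under hypoxia for 12 h, and HIF-1α protein was assessed by western blot.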
# [2] = biological target: Hypoxia-inducible factor 1-alpha (Homo sapiens) (UniProt Q16665); test: Inhibition of HIF-1alpha in human H1299 cells at 10 nM after 72 hrs subsequently incubated for 12 hrs under hypoxic conditions by Western blot assay relative to control; assay type: cell-based; settings: values are per cent of control; summary of the method: as §1
# [3] = Antitumor activity against human H1299 cells assessed as reduction in cell viability at 20 uM by MTT assay; assay type: functional; settings: NCI-H1299
# NCI-H1299 = test: Antitumor activity against human H1299 cells assessed as reduction in cell viability by MTT assay; assay type: functional, cell-based
# [4] = Cytotoxicity against mouse HT22 cells assessed as cell viability at 0.1 to 10 uM; assay type: cell-based; settings: ht-22, 10 µM
# Homo sapiens [5] = species: Homo sapiens; test: Antiangiogenic activity in human RMVEC assessed as inhibition of VEGF-induced cell migration under hypoxic condition at 100 nM by transwell chamber system; assay type: functional
# [6] = biological target: Hypoxia-inducible factor 1-alpha (Homo sapiens) (UniProt Q16665); test: Inhibition of HIF-1alpha in human H1299 cells after 72 hrs subsequently incubated for 12 hrs under hypoxic conditions by Western blot assay relative to control; assay type: cell-based; summary of the method: as §1
# Homo sapiens [7] = species: Homo sapiens; test: Antiangiogenic activity in human RMVEC assessed as inhibition of VEGF-induced cell proliferation under hypoxic condition at 100 nM by [3H]thymidine incorporation assay; assay type: functional
"response, % of control [1] [%]",SMILES,further results
108,COc1ccc(C(C)(C)C(OC(N)=O)c2ccc3c(c2OC)C=CC(C)(C)O3)nc1OC (stereo not given),
133,COc1ccc(/C=C/c2ccc3c(c2OC)C=CC(C)(C)O3)nc1OC,
99.9,COc1ccc(C(C)(C)C(=O)c2ccc3c(c2OC)C=CC(C)(C)O3)nc1OC,
79.2,COc1ccc(C/C(=N/O)c2ccc3c(c2OC)C=CC(C)(C)O3)nc1OC,
68.9,COc1ccc([C@H](O)[C@@H](O)c2ccc3c(c2OC)C=CC(C)(C)O3)nc1OC (relative stereo),
113,COc1ccc(C(C)(C)C(OC(C)=O)c2ccc3c(c2OC)C=CC(C)(C)O3)nc1OC (stereo not given),
85.3,COc1ccc(CC(=O)c2ccc3c(c2OC)C=CC(C)(C)O3)cc1OC,
75.2,COc1ccc(CC(O)c2ccc3c(c2OC)C=CC(C)(C)O3)nc1OC (stereo not given),
78.5,COc1ccc(C/C(=N\O)c2ccc3c(c2OC)C=CC(C)(C)O3)nc1OC,
89.3,COc1ccc(C(C)C(=O)c2ccc3c(c2OC)C=CC(C)(C)O3)nc1OC (stereo not given),
75,COc1ccc(CC(OC(N)=O)c2ccc3c(c2OC)C=CC(C)(C)O3)nc1OC (stereo not given),
96.7,COc1ccc(C(C)C(OC(C)=O)c2ccc3c(c2OC)C=CC(C)(C)O3)nc1OC (stereo not given),
134,COc1ccc(/C=C/c2ccc3c(c2OC)C=CC(C)(C)O3)c(F)c1OC,
64.8,CO/N=C(/Cc1ccc(OC)c(OC)n1)c1ccc2c(c1OC)C=CC(C)(C)O2,"response, % of control [2]: 74%"
77.6,COc1ccc(CC(=O)c2ccc3c(c2OC)C=CC(C)(C)O3)nc1OC,
114,COc1ccc(CC(OC(C)=O)c2ccc3c(c2OC)C=CC(C)(C)O3)nc1OC (stereo not given),
44.2,COc1ccc([C@H](C)C(=O)c2ccc3c(c2OC)C=CC(C)(C)O3)nc1OC,"response, % of control [2]: 88.4%"
71.2,COc1ccc(C(C)C(O)c2ccc3c(c2OC)C=CC(C)(C)O3)nc1OC (stereo not given),
69.2,COc1ccc(C(C)(C)C(O)c2ccc3c(c2OC)C=CC(C)(C)O3)nc1OC (stereo not given),

# Continued, molecule first:
SMILES,"response, % of control [1] [%]",further results
COc1ccc(C(C)(C)C(=O)c2ccc3c(c2OC)C=CC(C)(C)O3)c(F)c1OC,74.9,
COc1ccc(C(C)(C)C(OC(C)=O)c2ccc3c(c2OC)C=CC(C)(C)O3)c(F)c1OC (stereo not given),83.4,
COc1ccc(C(C)C(OC(=O)C2CCC2)c2ccc3c(c2OC)C=CC(C)(C)O3)c(F)c1OC (stereo not given),69.5,
COc1ccc(C(C)(C)C(O)c2ccc3c(c2OC)C=CC(C)(C)O3)c(F)c1OC (stereo not given),68,
CNC(=O)OC(c1ccc2c(c1OC)C=CC(C)(C)O2)C(C)c1ccc(OC)c(OC)c1F (stereo not given),76.5,
CCC(c1ccc(OC)c(OC)c1F)C(OC(=O)C1CC1)c1ccc2c(c1OC)C=CC(C)(C)O2 (stereo not given),87.9,
COc1ccc([C@H](O)[C@@H](O)c2ccc3c(c2OC)C=CC(C)(C)O3)c(F)c1OC (relative stereo),68.1,
COc1ccc([C@H](C)[C@H](OC(C)=O)c2ccc3c(c2OC)C=CC(C)(C)O3)c(F)c1OC (relative stereo),79.4,
COc1ccc(CC(OC(N)=O)c2ccc3c(c2OC)C=CC(C)(C)O3)c(F)c1OC (stereo not given),88.9,
COc1ccc(C(C)C(=O)c2ccc3c(c2OC)C=CC(C)(C)O3)c(F)c1OC (stereo not given),78.6,
COc1ccc(C(C)C(OC(N)=O)c2ccc3c(c2OC)C=CC(C)(C)O3)c(F)c1OC (stereo not given),48.8,"response, % of control [2]: 80.9%"
COc1ccc(C(C)C(OC(=O)C2CC2)c2ccc3c(c2OC)C=CC(C)(C)O3)c(F)c1OC (stereo not given),35,"response, % of control [2]: 81.6%; inhibition at 20 µM [3]: 50%; Activity (NCI-H1299): Dose-dependent effect"
COc1ccc(CC(OC(=O)C2CC2)c2ccc3c(c2OC)C=CC(C)(C)O3)c(F)c1OC (stereo not given),70.3,
COc1ccc(C(C)C(OC(=O)N(C)C)c2ccc3c(c2OC)C=CC(C)(C)O3)c(F)c1OC (stereo not given),64.1,"response, % of control [2]: 93.6%"
COc1cc2c(cc1OC)[C@@H]1C(=O)c3ccc4c(c3O[C@@H]1CO2)C=CC(C)(C)O4 [DEGUELIN],64,"response, % of control [2]: 94%; Activity [4]: Toxic"
COc1ccc(CC(OC(C)=O)c2ccc3c(c2OC)C=CC(C)(C)O3)c(F)c1OC (stereo not given),69.3,
COc1ccc([C@H](C)C(=O)c2ccc3c(c2OC)C=CC(C)(C)O3)cc1OC,82.1,
CCC(=O)OC(Cc1ccc(OC)c(OC)c1F)c1ccc2c(c1OC)C=CC(C)(C)O2 (stereo not given),77.3,
COc1ccc([C@H](C)[C@@H](OC(C)=O)c2ccc3c(c2OC)C=CC(C)(C)O3)c(F)c1OC (relative stereo),52.2,"Activity (Homo sapiens [5]): Active; response, % of control [2]: 63.2%; inhibition at 20 µM [3]: 50%; Activity [4]: Non-toxic; Activity (NCI-H1299): Dose-dependent effect; inhibition [6]: Dose-dependent effect; Activity (Homo sapiens [7]): Active"
COc1ccc(C(C)C(O)c2ccc3c(c2OC)C=CC(C)(C)O3)c(F)c1OC (stereo not given),75,
CCC(=O)OC(c1ccc2c(c1OC)C=CC(C)(C)O2)C(C)c1ccc(OC)c(OC)c1F (stereo not given),63.7,
CCC(=O)OC(c1ccc2c(c1OC)C=CC(C)(C)O2)C(C)(C)c1ccc(OC)c(OC)c1F (stereo not given),88.2,
COc1ccc(C(C)(C)C(OC(=O)C2CC2)c2ccc3c(c2OC)C=CC(C)(C)O3)c(F)c1OC (stereo not given),111,
COc1ccc(CC(=O)c2ccc3c(c2OC)C=CC(C)(C)O3)c(F)c1OC,67.8,
COc1ccc(CC(O)c2ccc3c(c2OC)C=CC(C)(C)O3)c(F)c1OC (stereo not given),74.3,
